From PubChem BioAssay
Sampled rows, rich in hits. Any-hit rate of the full collection: about 2.1%.
PAX8 reporter: inhibitors of PAX8 transcriptional activity in RMG-I cells; 1.2% of 360,000 active; inhibition, % at 12.6 µM; RMG-I TPO-luciferase reporter, SteadyGlo, 24 h;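 active means mean replicate inhibition at least 60% with every replicate also reaching 60%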;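 further: luciferase light reporting Pax8 driven TPO promoter activity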
INS-1E GSIS act: GLuc luminescence reporter in INS-1E cells, primary screen for activators of glucose-dependent secretion of insulin; activation, % at 16.6 µM; INS-1E GLuc reporter insulin secretion, 2-3 h; AID 743287; 0.61% of 370,000 active;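 active means lowest replicate activation of at least 40%, so every replicate reaches that level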
XiGFP reactiv: reactivates the inactive X chromosome in mouse fibroblasts; XiGFP mouse fibroblasts, % GFP-positive cells imaging, 3 d; cells co-treated with 5-aza-dC sensitizer; scaled so ellipticine positive control = 100%; activation, % at 7.58 µM; 0.055% of 360,000 active;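 active means mean normalized replicate activation at least 10% and every replicate at or above 10%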
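System: 68-5-11 XiGFP fibroblast line; Timing: 3 days compound exposure; Compound dosing: one concentration, pinned; Benchmarks: positive control ellipticine, 6 µM final; Buffer or medium: DMEM containing 5-aza-dC.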
PGC1a acetyl inh: modulators of PGC1a acetylation. U2OS PGC1a acetylation, AlphaScreen anti-acetyl-lysine; with virally co-expressed GCN5 acetyltransferase. inhibition, % at 15.6 µM. 0.17% of 350,000 active;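 active means every replicate shows inhibition of at least 40%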
EWS-Fli block: EWS/Fli transcriptional activity inhibition; A673 NR0B1-luciferase reporter, viability-normalised; inhibition, % at 12.6 µM; 0.67% of 350,000 active; AID 651661;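 active means mean inhibition of at least 50% after viability correction, with every replicate also passing that limit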;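 further: firefly luciferase signal divided by Alamar Blue viability fluorescence both relative to DMSO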
MLL AF4-AF9 inh: inhibitors of human MLL-AF4/AF9 interaction; P42568; AlphaScreen, biotin-AF4 peptide binding to FLAG-AF9; inhibition, % at 10 µM; 0.47% of 350,000 active; AID 651704;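 active means every replicate reaching a set inhibition limit, whatever the replicate mean, cut at about 25% in these data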
Target sequence (P42568 whole entry, looked up): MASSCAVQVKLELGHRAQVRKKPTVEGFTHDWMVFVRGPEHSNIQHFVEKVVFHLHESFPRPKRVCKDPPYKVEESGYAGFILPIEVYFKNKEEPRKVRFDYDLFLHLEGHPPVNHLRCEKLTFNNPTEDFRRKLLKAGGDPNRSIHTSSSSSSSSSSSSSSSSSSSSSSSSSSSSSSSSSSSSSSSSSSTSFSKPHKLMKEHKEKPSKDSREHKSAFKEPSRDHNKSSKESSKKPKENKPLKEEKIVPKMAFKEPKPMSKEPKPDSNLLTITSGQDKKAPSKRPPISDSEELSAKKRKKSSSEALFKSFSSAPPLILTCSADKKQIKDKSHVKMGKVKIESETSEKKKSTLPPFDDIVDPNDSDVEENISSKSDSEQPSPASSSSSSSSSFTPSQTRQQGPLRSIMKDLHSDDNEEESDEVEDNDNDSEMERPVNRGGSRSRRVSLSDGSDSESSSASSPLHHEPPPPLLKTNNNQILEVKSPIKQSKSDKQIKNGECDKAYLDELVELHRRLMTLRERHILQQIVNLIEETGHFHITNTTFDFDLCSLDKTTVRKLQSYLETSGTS
Large screens that a line does not name were inactive.

COc1cc(OC)nc(-n2ncc(Br)c(Br)c2=O)n1	PAX8 reporter 108 (no result: PGC1a acetyl inh)
C[C@H]1CN([C@@H](C)CO)C(=O)c2ccccc2-c2ccccc2CO[C@@H]1CN(C)C(=O)Nc1ccc2c(c1)OCO2	none (no result: PAX8 reporter, PGC1a acetyl inh, EWS-Fli block, MLL AF4-AF9 inh)
O=C(C[C@@H]1C=C[C@@H](NS(=O)(=O)c2cccc(F)c2)[C@H](CO)O1)N1CCCCC1	none
CN(C)CCCNC(=O)C[C@H]1C[C@H](C(=O)N2CCCCC2)[C@@]2(CCc3ccccc3)c3[nH]c4ccc(Cl)cc4c3CCN2C1=O	EWS-Fli block 63 (no result: INS-1E GSIS act)
COc1ccc(CN(C)C[C@@H]2OCCCC[C@@H](C)Oc3ccc(NC(=O)Nc4ccc(C(F)(F)F)cc4)cc3C(=O)N([C@@H](C)CO)C[C@@H]2C)cc1	PAX8 reporter 86, EWS-Fli block 70
COCc1cc(C)nc(SCC(=O)Nc2nc(C)cs2)c1C#N	EWS-Fli block 62
Cc1ccc(-c2[nH]c(-c3ccc(C(=O)O)cc3)nc2-c2ccccc2)cc1	none (no result: PGC1a acetyl inh, EWS-Fli block)
O=C(/C=C/c1cccs1)Nc1scc(-c2ccccc2)c1C(=O)O	MLL AF4-AF9 inh 27
CCOc1ccc(NC(=O)Nc2ccc3nsnc3c2)cc1	none
COc1ccc(Oc2ccc(/C=N/NC(=O)c3cccnc3)cc2[N+](=O)[O-])cc1	none (no result: PGC1a acetyl inh)
O=C(COc1ccccc1)Nc1sc2c(c1C(=O)NCc1cccnc1)CCCC2	INS-1E GSIS act 92.3 (no result: PAX8 reporter, XiGFP reactiv, EWS-Fli block, MLL AF4-AF9 inh)
C[C@@H]1CN([C@H](C)CO)C(=O)c2cc(NC(=O)Nc3cccc4ccccc34)ccc2O[C@@H](C)CCCCO[C@H]1CN(C)Cc1ccccc1	EWS-Fli block 74
CCNC(=O)C[C@H]1CC[C@H]2[C@H](COc3ccc(NC(=O)Nc4ccc(Cl)cc4)cc3C(=O)N2C)O1	none
C=CCNC(=O)[C@H]1[C@@H]2C(=O)O[C@@H](c3ccccc3)[C@@H](c3ccccc3)N2[C@@H](c2ccccc2OCCO)[C@]12C(=O)Nc1ccc(C#CCC(C(=O)OC)C(=O)OC)cc12	EWS-Fli block 54.0 (no result: PAX8 reporter, INS-1E GSIS act, XiGFP reactiv)
COc1ccc(C2CC(c3ccc(Br)cc3)=NN2C(=S)Nc2ccccc2)cc1 (centres undefined)	PAX8 reporter 123.2
O=C(C[C@H]1C=C[C@@H](NC(=O)C2CCOCC2)[C@H](CO)O1)Nc1ccccc1	none (no result: PAX8 reporter, PGC1a acetyl inh)
CS(=O)(=O)N1CC2(C1)[C@@H](c1ccccc1)[C@@H](CO)N2Cc1ccc(F)cc1	none (no result: PAX8 reporter)
C/C=C/c1ccc2c(c1)O[C@@H](CN(C)C(=O)c1ccc(F)cc1)[C@H](C)CN([C@@H](C)CO)S2(=O)=O	none
COc1ccc(NC(=O)Nc2ccc3c(c2)C(=O)N([C@H](C)CO)C[C@H](C)[C@@H](CN(C)S(=O)(=O)c2ccc(Cl)cc2)OCCCC[C@H](C)O3)cc1	none
Cc1noc(C)c1S(=O)(=O)Nc1ccc2c(c1)C(=O)N([C@@H](C)CO)C[C@@H](C)[C@@H](CN(C)Cc1ccncc1)OCCCC[C@@H](C)O2	none
C[C@@]12C(=O)N(c3cccc(Cl)c3)C(=O)N1[C@@H]1c3ccccc3OC[C@@H]1[C@H]2c1ccccc1	MLL AF4-AF9 inh 43
C[C@@H]1CN([C@@H](C)CO)C(=O)Cc2cc(NC(=O)Nc3ccc(F)cc3)ccc2O[C@H]1CN(C)CC1CCCCC1	PAX8 reporter 82 (no result: PGC1a acetyl inh)
CC=Cc1ccc2n(c1=O)C[C@@H]1[C@@H](CO)[C@H](C(=O)NCCc3cn(C)cn3)N(C(=O)C3CC3)[C@H]21 (mixture of isomers)	none (no result: PAX8 reporter, PGC1a acetyl inh)
CCCNC(=O)Nc1ccc2c(c1)C(=O)N(C)[C@H]1CC[C@H](CC(=O)Nc3ccccc3C)O[C@@H]1CO2	none
COc1ccc(C[C@@H]2CCn3cc(nn3)COCCNC2=O)cc1	none (no result: PAX8 reporter, PGC1a acetyl inh, EWS-Fli block, MLL AF4-AF9 inh)
CCC(=O)N1C[C@H](C)[C@H](OC)CN(C)C(=O)c2ccc(NC(=O)C3CCOCC3)cc2OC[C@H]1C	none (no result: MLL AF4-AF9 inh)
COc1ccc(C(C)(O)c2nc(-c3ccccc3C)cs2)cc1 (centres undefined)	EWS-Fli block 59.7
O=C1c2ccccc2C(=O)N1CCCCN(C(=O)c1cc([N+](=O)[O-])cc([N+](=O)[O-])c1)c1ccc(Cl)cc1	PAX8 reporter 83 (no result: PGC1a acetyl inh)
CCC(C)(CC(=O)O)CC(=O)Nc1cc(C(F)(F)F)cc(C(F)(F)F)c1 (centres undefined)	PGC1a acetyl inh 68
COc1ccccc1CN1C[C@H](C)[C@@H](OC)CN(C)C(=O)c2ccc(NC(C)=O)cc2OC[C@H]1C	none
C[C@@H]1CCCCO[C@@H](CN(C)C(=O)NC2CCCCC2)[C@@H](C)CN([C@H](C)CO)C(=O)c2cc(NS(=O)(=O)c3ccc(Cl)cc3)ccc2O1	none
Cc1ccc(-c2cnc3cc(C)nn3c2)cc1	none
CCOc1ccc(-c2nc(CSCC(=O)NC3CCN(Cc4ccccc4)CC3)c(C)o2)cc1	EWS-Fli block 59.3 (no result: INS-1E GSIS act, PGC1a acetyl inh)
CC(C)C#Cc1ccc([C@@H]2[C@H](CO)N3C(=O)CN(C(=O)Cc4cccnc4)C[C@@H]23)cc1	none (no result: PAX8 reporter, PGC1a acetyl inh, EWS-Fli block, MLL AF4-AF9 inh)
COCC#Cc1cnc2c(c1)C(=O)N([C@H](C)CO)C[C@@H](C)[C@@H](CN(C)C(=O)CN1CCOCC1)O2	none
Nc1nc(Nc2cccc3ccccc23)nc(C2CCCC2=O)n1 (centres undefined)	none (no result: INS-1E GSIS act, XiGFP reactiv, PGC1a acetyl inh, EWS-Fli block, MLL AF4-AF9 inh)
C[C@@H]1CN([C@H](C)CO)C(=O)Cc2cc(NC(=O)Nc3ccc4c(c3)OCO4)ccc2O[C@@H]1CN(C)CC1CCCCC1	none
O=C(N/N=C/c1ccc[nH]1)c1ccc(COc2cccc3cccnc23)cc1	PAX8 reporter 79
Cc1cccc(NC(=O)CSc2ccc(-c3ccc4c(c3)OCO4)nn2)c1C	INS-1E GSIS act 94 (no result: PAX8 reporter, XiGFP reactiv, PGC1a acetyl inh, EWS-Fli block, MLL AF4-AF9 inh)
Cc1ccc(C(=O)N/C(=C/c2ccc(-c3ccc([N+](=O)[O-])cc3)o2)C(=O)NCCCN(C)C)cc1	XiGFP reactiv 62 (no result: INS-1E GSIS act)
O=C1C(=Cc2ccc(F)cc2)CCc2ccccc21	none (no result: PGC1a acetyl inh)
CN(Cc1ccccc1)C(=O)c1[nH]cnc1C(=O)NCCCCCNC(=O)OC(C)(C)C	none (no result: INS-1E GSIS act, PGC1a acetyl inh)
C[C@H]1CN([C@@H](C)CO)C(=O)Cc2cc(NS(=O)(=O)c3ccccc3)ccc2O[C@@H]1CN(C)C	none
Cc1c(C(=O)OCCOC(C)C)[nH]c2c1C(=O)CC(c1ccco1)C2 (centres undefined)	none (no result: PAX8 reporter, INS-1E GSIS act, XiGFP reactiv, EWS-Fli block, MLL AF4-AF9 inh)
COc1cc(OC)c(NC2=CC(=O)C(=O)c3ccccc32)cc1Cl	PAX8 reporter 92.8
COc1ccc(C(C)(O)c2nc(-c3ccc(F)cc3OC)cs2)cc1 (centres undefined)	EWS-Fli block 57.7 (no result: PGC1a acetyl inh)
O=C1/C(=C/c2cccc(Br)c2)SC(=S)N1CCC(=O)N(CCO)c1ccccc1	PAX8 reporter 90 (no result: INS-1E GSIS act)
